# Assay results from ChEMBL document CHEMBL4364294 (J Med Chem, 2019).
# What was measured:
# [1] = Oral bioavailability in dog at 150 mg/kg administered as single dose; format: ADME, organism-based, Canis lupus familiaris; settings: in vivo
# [2] = Clearance in dog at 1 mg/kg, iv administered as single dose; format: ADME, organism-based, Canis lupus familiaris; settings: in vivo
# How it was run: (§1)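 Dogs were given single intravenous doses, or oral doses from 5 to 50 mg/kg. Plasma PK parameters were CL, AUC0-inf, t1/2, Cmax and %F.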
# [3] = Half life in dog at 1 mg/kg, iv administered as single dose; format: ADME, organism-based, Canis lupus familiaris; settings: in vivo
# How it was run: (§2)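 Dogs were dosed once, by iv injection or orally, with oral doses spanning 5 to 50 mg/kg. Plasma pharmacokinetic parameters were derived: CL, AUC0-inf, t1/2, Cmax and %F.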
# [4] = Tmax in Sprague-Dawley rat at 10 to 50 mg/kg, po administered as single dose; format: ADME, organism-based; settings: in vivo
# How it was run: (§3)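 Sprague-Dawley rats each received one dose of drug, either iv across 10-50 mg/kg or orally at 10, 25 and 50 mg/kg. Plasma pharmacokinetics covered CL, AUC0-inf, t1/2, Cmax and Tmax. Oral bioavailability (%F) was obtained from the oral and iv exposures.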
# [5] = AUC (0 to infinity) in dog at 5 mg/kg, po administered as single dose; format: ADME, organism-based, Canis lupus familiaris; parameters: dose 5 mg/kg, time infinity, route oral; settings: in vivo; how it was run: as §1
# [6] = Half life in C57Bl6 mouse at 50 mg/kg, iv administered as single dose; format: ADME, organism-based; settings: in vivo
# How it was run: (§4)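 C57Bl/6 mice were given single intravenous or oral doses (oral at 10 and 100 mg/kg). Plasma PK parameters were CL, AUC0-inf, t1/2, Cmax and %F.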
# [7] = AUC (0 to infinity) in C57Bl6 mouse at 10 mg/kg, po administered as single dose; format: ADME, organism-based; parameters: dose 10 mg/kg, time infinity, route oral; settings: in vivo; how it was run: as §4
# [8] = Permeability across basolateral to apical side in human Caco2 cells; format: ADME, cell-based; settings: Caco-2, read-out: permeability
# [9] = Aqueous solubility of the compound at pH 6.5; format: physicochemical
# [10] = Clearance in dog at 25 mg/kg, iv administered as single dose; format: ADME, organism-based, Canis lupus familiaris; settings: in vivo; how it was run: as §1
# [11] = Half life in Sprague-Dawley rat at 25 mg/kg, iv administered as single dose; format: ADME, organism-based; settings: in vivo; how it was run: as §3
# [12] = AUC (0 to infinity) in dog at 15 mg/kg, po administered as single dose; format: ADME, organism-based, Canis lupus familiaris; parameters: dose 15 mg/kg, route oral, time infinity; settings: in vivo; how it was run: as §1
# [13] = Toxicity in dog administered twice daily for 28 days with 2 week recovery; parameters: species or system Canis lupus familiaris; settings: in vivo
# How it was run: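 Rats and dogs underwent 28-day repeat-dose studies with twice-daily dosing, followed by a 2-week recovery period. The NOAEL (mg/kg/dose BID) was established, and the matching systemic exposure was reported as AUC0-inf.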
# [14] = Drug uptake in C57Bl6 mouse plasma at 50 mg/kg, po administered as single dose measured at 1 hr post-dose; format: ADME, organism-based; settings: in vivo
# How it was run: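 C57Bl/6 mice received a single oral dose of 50 mg/kg. Drug levels were compared in plasma and other organs over time after dosing.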
# [15] = Clearance in dog at 3 mg/kg, iv administered as single dose; format: ADME, organism-based, Canis lupus familiaris; settings: in vivo; how it was run: as §1
# [16] = AUC (0 to 12 hrs) in dog at 200 mg/kg administered twice daily for 28 days with 2 week recovery; format: ADME, organism-based, Canis lupus familiaris; parameters: dose 200 mg/kg, time < 12 hr; settings: in vivo
# [17] = Half life in Sprague-Dawley rat at 50 mg/kg, po administered as single dose; format: ADME, organism-based; settings: in vivo; how it was run: as §3
# [18] = Half life in C57Bl6 mouse at 10 mg/kg, iv administered as single dose; format: ADME, organism-based; settings: in vivo; how it was run: as §4
# [19] = Clearance in dog at 10 mg/kg, iv administered as single dose; format: ADME, organism-based, Canis lupus familiaris; settings: in vivo; how it was run: as §1
# [20] = Cmax in Sprague-Dawley rat at 25 mg/kg, po administered as single dose; format: ADME, organism-based; parameters: dose 25 mg/kg, route oral; settings: in vivo
# How it was run: (§5)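 Sprague-Dawley rats were given single doses, intravenous at 10–50 mg/kg or oral at 10, 25 and 50 mg/kg. Plasma PK parameters were CL, AUC0-inf, t1/2, Cmax and %F.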
# [21] = AUC (0 to infinity) in rat at 250 mg/kg administered twice daily for 28 days with 2 week recovery; format: ADME, organism-based; parameters: dose 250 mg/kg, time infinity; settings: in vivo
# [22] = Oral bioavailability in C57Bl6 mouse at 100 mg/kg administered as single dose; format: ADME, organism-based; settings: in vivo
# How it was run: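 C57Bl/6 mice received a single oral dose of 10 or 100 mg/kg, with iv dosing run for comparison. Plasma AUC0-inf, t1/2, Cmax and oral bioavailability (%F) were determined.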
# [23] = Half life in dog at 10 mg/kg, iv administered as single dose; format: ADME, organism-based, Canis lupus familiaris; settings: in vivo; how it was run: as §2
# [24] = Half life in dog at 3 mg/kg, iv administered as single dose; format: ADME, organism-based, Canis lupus familiaris; settings: in vivo; how it was run: as §2
# [25] = AUC (0 to infinity) in Sprague-Dawley rat at 10 mg/kg, iv administered as single dose; format: ADME, organism-based; parameters: dose 10 mg/kg, time infinity, route intravenous; settings: in vivo; how it was run: as §5
# [26] = Half life in Sprague-Dawley rat at 10 mg/kg, iv administered as single dose; format: ADME, organism-based; settings: in vivo; how it was run: as §5
# [27] = AUC (0 to infinity) in dog at 10 mg/kg, iv administered as single dose; format: ADME, organism-based, Canis lupus familiaris; parameters: dose 10 mg/kg, time infinity, route intravenous; settings: in vivo; how it was run: as §1
# [28] = Stability in human microsomes assessed as parent compound remaining after 90 mins in presence of phase 1 and 2 metabolic cofactors; format: ADME, Microsome; settings: read-out: Stability
# [29] = Half life in C57Bl6 mouse at 100 mg/kg, po administered as single dose; format: ADME, organism-based; settings: in vivo; how it was run: as §4
# [30] = Half life in C57Bl6 mouse at 10 mg/kg, po administered as single dose; format: ADME, organism-based; settings: in vivo; how it was run: as §4
# [31] = AUC (0 to infinity) in Sprague-Dawley rat at 10 mg/kg, po administered as single dose; format: ADME, organism-based; parameters: dose 10 mg/kg, route oral, time infinity; settings: in vivo; how it was run: as §5
# [32] = Permeability across apical to basolateral side in human Caco2 cells; format: ADME, cell-based; settings: Caco-2, read-out: permeability
# [33] = Clearance in Sprague-Dawley rat at 25 mg/kg, iv administered as single dose; format: ADME, organism-based; settings: in vivo; how it was run: as §5
# [34] = Cmax in dog at 5 mg/kg, po administered as single dose; format: ADME, organism-based, Canis lupus familiaris; parameters: dose 5 mg/kg, route oral; settings: in vivo; how it was run: as §1
# [35] = Half life in dog at 25 mg/kg, iv administered as single dose; format: ADME, organism-based, Canis lupus familiaris; settings: in vivo; how it was run: as §2
# [36] = Half life in Sprague-Dawley rat at 10 mg/kg, po administered as single dose; format: ADME, organism-based; settings: in vivo; how it was run: as §3
smiles,measurement,setting,value
O[C@H](C[C@H]1c2c(F)cccc2-c2cncn21)[C@H]1CC[C@H](O)CC1 [NAVOXIMOD],bioavailability,[1],71.8%
same,clearance,[2],59.3 mL/min/kg
same,half-life,[3],2.2 h
same,Tmax,[4],0.5 h
same,AUC(0-inf),[5],207 ng·h/mL
same,half-life,[6],3 h
same,AUC(0-inf),[7],3780 ng·h/mL
same,Papp B→A,[8],35 ×10⁻⁶ cm/s
same,solubility,[9],> 200 µM
same,clearance,[10],41.4 mL/min/kg
same,half-life,[11],1.25 h
same,AUC(0-inf),[12],1040 ng·h/mL
same,NOAEL at 28 days,[13],200 mg/kg
same,Drug uptake,[14],Active
same,clearance,[15],56.1 mL/min/kg
same,AUC at 12 h,[16],22600 ng·h/mL
same,half-life,[17],1.06 h
same,half-life,[18],3.9 h
same,clearance,[19],53.7 mL/min/kg
same,Cmax,[20],6420 ng/mL
same,AUC(0-inf),[21],22500 ng·h/mL
same,bioavailability,[22],87%
same,half-life,[23],4.8 h
same,half-life,[24],1.6 h
same,AUC(0-inf),[25],3930 ng·h/mL
same,half-life,[26],1.44 h
same,AUC(0-inf),[27],3130 ng·h/mL
same,remaining at […],[28],> 85%
same,half-life,[29],3.3 h
same,half-life,[30],1.2 h
same,AUC(0-inf),[31],1630 ng·h/mL
same,Papp A→B,[32],22.7 ×10⁻⁶ cm/s
same,clearance,[33],32 mL/min/kg
same,Cmax,[34],132 ng/mL
same,half-life,[35],6.9 h
same,half-life,[36],1.05 h
